# Assay results of several laboratories.
# MAOB: Amine oxidase [flavin-containing] B (MAOB, Homo sapiens, UniProt P27338)
# GLO1: Lactoylglutathione lyase (GLO1, Homo sapiens, UniProt Q04760)
Compound,target,test,conditions,inhibition [%]
O=C(Nc1cccc(Cl)c1)c1ccc2c(c1)C(=O)NC2=O,MAOB,"enzyme activity, inhibitor",1 µM,63.9
Cc1cc(F)cc2c(CCC(=O)N[C@@H]3C(=O)NC[C@H]3O)c(-c3ccc(F)cc3)[nH]c12,"Beta-1 adrenergic receptor (ADRB1, Homo sapiens, UniProt P08588)",cell-free assay,10 µM,-1.5
O=C(N[C@@H](CSCc1ccc([N+](=O)[O-])cc1)C(=O)NO)c1ccccc1,GLO1,"enzyme activity, inhibitor",1 µM,46.1
O=C(Nc1ccc(Cl)cc1)c1ccc2c(c1)C(=O)NC2=O,MAOB,"enzyme activity, inhibitor",1 µM,52
NC/C(=C\F)COc1cccc(Cn2c(=S)[nH]c(=O)c3[nH]cnc32)c1,"Histamine H1 receptor (HRH1, Homo sapiens, UniProt P35367)","ligand displacement, radioligand",10 µM,< 50
Cc1cc(O)c(-c2ccc([C@@H](C)CN(C)C)cc2)c2c1[nH]c(=O)c1sccc12,"Serine/threonine-protein kinase NLK (NLK, Homo sapiens, UniProt Q9UBE8)","cell-free assay, inhibitor","0.1 µM, lysate",-4.94
C#Cc1cc(-c2cc(Nc3nc(N[C@@H](C)c4ccc(F)cn4)ncc3Cl)n[nH]2)ccc1C=O,"Ribosomal protein S6 kinase alpha-6 (RPS6KA6, Homo sapiens, UniProt Q9UK32)","enzyme activity, inhibitor",0.2 µM,16.8
CCN1/C(=C/C(C)=O)Sc2ccc(F)cc21,"Endothelin receptor type B (EDNRB, Homo sapiens, UniProt P24530)","ligand displacement, radioligand",10 µM,0
O=C(Nc1ccccc1)c1ccc2c(c1)C(=O)NC2=O,MAOB,"enzyme activity, inhibitor",1 µM,25
O=C(N[C@@H](CSCc1ccccc1)C(=O)NO)c1ccccc1,GLO1,"enzyme activity, inhibitor",1 µM,31.4
